Experimental data reported in ChEMBL document CHEMBL1149688, “Tetrapeptide inhibitors of the glutamate vesicular transporter (VGLUT)” (Bioorg Med Chem Lett, 2007).
Activity calls are given as the source filed them. The calls are words filed in the database; no cut-off is given here.

Tested on: not listed separately
Assay: Inhibition of [3H]glutamate uptake at VGLUT in rat brain synaptic vesicles
Assay type: tissue-based
Method in brief: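 Rat brain synaptic vesicles (approx. 0.1 mg protein) were incubated with ³H-L-glutamate (0.25 mM) and inhibitor over 0.01-5 mM, and the assay was started by adding substrate. IC50 values were taken from non-linear regression of sigmoidal dose-response curves and converted to Ki with the Cheng-Prusoff relationship, as mean ± s.e.m. (n = 3).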

Row | IC50 [µM] | Ki [µM] | Structure (SMILES)
1 | 864 | 828 | CC[C@H](C)[C@H](NC(=O)[C@H](N)CCC(N)=O)C(=O)N[C@H](CCC(=O)O)C(=O)N[C@@H](Cc1c[nH]c2ccccc12)C(=O)O

Organism: Rattus norvegicus
Assay: Inhibition of v-ATPase activity in rat brain synaptic vesicles
Assay type: tissue-based

Row | Activity | Structure (SMILES)
2 | inactive | CCC(C)C(NC(=O)C(N)CCC(N)=O)C(=O)NC(CCC(=O)O)C(=O)NC(Cc1c[nH]c2ccccc12)C(=O)O (racemic)
3 | inactive | NC(=O)CC(NC(=O)C(N)Cc1c[nH]c2ccccc12)C(=O)NC(CCC(=O)O)C(=O)NC(Cc1ccccc1)C(=O)O (racemic)

Tested on: VGLUT (Rattus norvegicus)
Assay: Inhibition of [3H]glutamate uptake at VGLUT in rat brain synaptic vesicles relative to control; values are per cent of control
Set-up: concentration or dose not given beside the values

Row | Structure (SMILES) | level, % of control [%]
4 | NC(=O)C[C@H](NC(=O)[C@H](N)Cc1c[nH]c2ccccc12)C(=O)N[C@H](CCC(=O)O)C(=O)N[C@H](Cc1ccccc1)C(=O)O | 41
5 | CC[C@H](C)[C@@H](NC(=O)[C@@H](N)CCC(N)=O)C(=O)N[C@@H](CCC(=O)O)C(=O)N[C@H](Cc1c[nH]c2ccccc12)C(=O)O | 28
6 | CC[C@H](C)[C@@H](NC(=O)[C@@H](N)CCC(N)=O)C(=O)N[C@@H](CCC(=O)O)C(=O)N[C@@H](Cc1c[nH]c2ccccc12)C(=O)O | 69
7 | CCC(C)C(NC(=O)C(N)CCC(N)=O)C(=O)NC(CCC(=O)O)C(=O)NC(Cc1c[nH]c2ccccc12)C(=O)O (racemic) | 38
8 | CC[C@H](C)[C@@H](NC(=O)[C@@H](N)CCC(N)=O)C(=O)N[C@H](CCC(=O)O)C(=O)N[C@H](Cc1c[nH]c2ccccc12)C(=O)O | 60
9 | NC(=O)CC(NC(=O)C(N)Cc1c[nH]c2ccccc12)C(=O)NC(CCC(=O)O)C(=O)NC(Cc1ccccc1)C(=O)O (racemic) | 13
10 | CC[C@H](C)[C@H](NC(=O)[C@@H](N)CCC(N)=O)C(=O)N[C@H](CCC(=O)O)C(=O)N[C@@H](Cc1c[nH]c2ccccc12)C(=O)O | 82
11 | CC[C@H](C)[C@@H](NC(=O)[C@H](N)CCC(N)=O)C(=O)N[C@H](CCC(=O)O)C(=O)N[C@H](Cc1c[nH]c2ccccc12)C(=O)O | 63
12 | CC[C@H](C)[C@@H](NC(=O)[C@H](N)CCC(N)=O)C(=O)N[C@@H](CCC(=O)O)C(=O)N[C@H](Cc1c[nH]c2ccccc12)C(=O)O | 35
13 | NC(=O)CCC(N)C(=O)NC(Cc1c[nH]c2ccccc12)C(=O)NC(CCC(=O)O)C(=O)NC(Cc1c[nH]c2ccccc12)C(=O)O (racemic) | 66
